The record followed here is ChEMBL document CHEMBL1132940, “Pharmacophore/receptor models for GABA(A)/BzR subtypes (alpha1beta3gamma2, alpha5beta3gamma2, and alpha6beta3gamma2) via a comprehensive ligand-mapping approach” (J Med Chem, 2000).

Assay [1] in a line: Selectivity ratio of alpha1 beta-3 gamma2 GABA A / BzR and alpha5 beta-3 gamma2 GABA A / BzR.
In assay [2] the target is T1, GABA-A receptor; alpha-5/beta-3/gamma-2 (Homo sapiens, UniProt P18507+P28472+P31644).
T1 sequence (P18507 whole entry): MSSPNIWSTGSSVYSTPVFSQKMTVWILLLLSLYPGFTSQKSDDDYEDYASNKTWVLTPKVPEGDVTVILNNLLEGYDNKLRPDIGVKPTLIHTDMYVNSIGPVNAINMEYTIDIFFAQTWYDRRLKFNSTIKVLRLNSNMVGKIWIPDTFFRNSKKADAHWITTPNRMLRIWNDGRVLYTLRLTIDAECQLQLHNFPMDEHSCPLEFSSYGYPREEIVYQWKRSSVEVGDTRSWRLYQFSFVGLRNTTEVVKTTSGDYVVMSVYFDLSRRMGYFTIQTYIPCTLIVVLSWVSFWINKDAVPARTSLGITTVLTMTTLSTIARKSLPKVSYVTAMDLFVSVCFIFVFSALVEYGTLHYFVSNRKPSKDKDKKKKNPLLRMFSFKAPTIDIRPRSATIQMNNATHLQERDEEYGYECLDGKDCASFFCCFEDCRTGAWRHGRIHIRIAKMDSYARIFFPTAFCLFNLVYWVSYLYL
T1 sequence (P28472 whole entry): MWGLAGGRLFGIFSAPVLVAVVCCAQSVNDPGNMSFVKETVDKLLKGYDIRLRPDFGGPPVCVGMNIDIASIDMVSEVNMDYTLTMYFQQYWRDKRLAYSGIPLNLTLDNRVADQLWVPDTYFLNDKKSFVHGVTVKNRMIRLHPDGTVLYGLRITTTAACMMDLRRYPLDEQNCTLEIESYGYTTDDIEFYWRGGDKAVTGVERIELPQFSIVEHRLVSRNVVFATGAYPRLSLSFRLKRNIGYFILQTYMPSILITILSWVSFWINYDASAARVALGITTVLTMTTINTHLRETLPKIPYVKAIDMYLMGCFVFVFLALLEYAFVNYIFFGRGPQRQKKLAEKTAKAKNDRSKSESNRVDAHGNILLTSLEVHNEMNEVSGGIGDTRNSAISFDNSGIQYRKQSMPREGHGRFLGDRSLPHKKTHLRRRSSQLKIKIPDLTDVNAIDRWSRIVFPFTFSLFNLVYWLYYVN
T1 sequence (P31644 whole entry): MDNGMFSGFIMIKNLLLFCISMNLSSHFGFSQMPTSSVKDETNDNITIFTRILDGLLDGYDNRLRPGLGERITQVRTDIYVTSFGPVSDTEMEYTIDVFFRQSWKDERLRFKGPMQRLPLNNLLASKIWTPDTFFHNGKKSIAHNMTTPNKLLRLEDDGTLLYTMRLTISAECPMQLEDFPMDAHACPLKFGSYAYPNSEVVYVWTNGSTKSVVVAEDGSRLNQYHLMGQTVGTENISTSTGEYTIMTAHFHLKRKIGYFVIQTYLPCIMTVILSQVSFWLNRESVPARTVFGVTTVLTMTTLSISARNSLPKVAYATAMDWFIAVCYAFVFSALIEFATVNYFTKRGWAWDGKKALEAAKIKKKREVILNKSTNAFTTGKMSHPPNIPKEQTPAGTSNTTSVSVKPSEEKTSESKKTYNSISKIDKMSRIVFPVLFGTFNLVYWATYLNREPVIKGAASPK
Nature of the assay: Binding affinity for human recombinant gamma-aminobutyric-acid (GABA) A receptor alpha-5-beta-3-gamma-2. The class given is protein-complex assay.

The target of assay [3] is GABA-A receptor; alpha-6/beta-3/gamma-2 (Homo sapiens, UniProt P18507+P28472+Q16445). Nature of the assay: Binding affinity for human recombinant gamma-aminobutyric-acid (GABA) A receptor alpha-6-beta-3-gamma-2. The class given is protein-complex assay. In a few lines:
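Ltk⁻ cells expressing human α6β3γ2 were harvested by scraping into PBS, centrifuged at 3000g and resuspended in 10 mM KH₂PO₄/100 mM KCl (pH 7.4). Incubation was 1 h at 4 °C with filter harvest and scintillation counting.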

The target of assay [4] is T2, GABA-A receptor; alpha-3/beta-3/gamma-2 (Homo sapiens, UniProt P18507+P28472+P34903).
T2 sequence (P18507 whole entry): T1 sequence (P18507 whole entry)
T2 sequence (P28472 whole entry): T1 sequence (P28472 whole entry)
T2 sequence (P34903 whole entry): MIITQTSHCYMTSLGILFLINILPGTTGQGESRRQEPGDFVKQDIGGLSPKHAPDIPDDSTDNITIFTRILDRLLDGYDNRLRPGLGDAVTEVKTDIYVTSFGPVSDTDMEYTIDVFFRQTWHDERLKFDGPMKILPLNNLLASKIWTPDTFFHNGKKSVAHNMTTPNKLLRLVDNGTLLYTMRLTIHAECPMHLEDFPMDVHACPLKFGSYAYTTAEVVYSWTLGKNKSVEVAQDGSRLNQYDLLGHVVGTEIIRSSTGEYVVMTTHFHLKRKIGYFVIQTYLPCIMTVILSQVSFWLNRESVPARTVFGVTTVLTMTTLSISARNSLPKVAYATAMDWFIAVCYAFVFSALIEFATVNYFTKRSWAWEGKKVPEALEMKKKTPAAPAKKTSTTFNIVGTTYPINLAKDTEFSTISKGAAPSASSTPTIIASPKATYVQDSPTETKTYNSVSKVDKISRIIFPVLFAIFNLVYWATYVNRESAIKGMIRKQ
The assay can be described thus: Binding affinity for human recombinant gamma-aminobutyric-acid (GABA) A receptor alpha-3-beta-3-gamma-2. The class given is protein-complex assay.

Sequence of GABA-A receptor; alpha-6/beta-3/gamma-2 (Q16445 whole entry, one chain of several): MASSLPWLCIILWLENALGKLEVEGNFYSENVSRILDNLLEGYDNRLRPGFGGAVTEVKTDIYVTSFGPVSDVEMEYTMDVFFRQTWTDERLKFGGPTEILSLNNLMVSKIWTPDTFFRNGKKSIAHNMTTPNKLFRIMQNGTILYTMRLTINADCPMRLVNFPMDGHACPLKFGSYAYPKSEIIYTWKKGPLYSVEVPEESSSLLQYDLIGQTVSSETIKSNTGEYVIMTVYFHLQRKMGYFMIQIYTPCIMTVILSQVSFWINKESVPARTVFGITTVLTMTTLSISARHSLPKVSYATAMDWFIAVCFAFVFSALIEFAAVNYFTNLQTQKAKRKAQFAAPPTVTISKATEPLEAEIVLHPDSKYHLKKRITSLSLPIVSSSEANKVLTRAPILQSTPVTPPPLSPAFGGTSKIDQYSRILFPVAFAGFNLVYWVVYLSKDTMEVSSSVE

For the compound `CN1Cc2c(C(=O)OCC3CC3)ncn2-c2ccc(Cl)cc2C1=O`, the Ratio in assay [1] worked out at 1.7.
Still for that read-out and setting: the value for `CC(=O)c1ncn2c1CN(C)C(=O)c1cc(Cl)ccc1-2` was 6.7; that for `CN1Cc2c(C(=O)OC(C)(C)C)ncn2-c2ccc(C#CC[Si](C)(C)C)cc2C1=O` was 12; that for `CN1Cc2c(C(=O)OC(C)(C)C)ncn2-c2ccc(I)cc2C1=O` was 25.5.
On the same count and under the same terms, the value for `C#Cc1ccc2c(c1)C(=O)N1CCC[C@H]1c1c(-c3nc(C(C)C)no3)ncn1-2` was 15.
Same read-out and setting: the value for `C#Cc1ccc2c(c1)C(=O)N1CC[C@H]1c1c(C(=O)OCC)ncn1-2` was 57; that for `CN1Cc2c(C(=O)OC(C)(C)C)ncn2-c2ccc(N=C=S)cc2C1=O` was 6.8; that for `CN1Cc2c(C(=O)OC(C)(C)C)ncn2-c2ccc(Br)cc2C1=O` was 24.3.
Regarding `CCN(CC)Cc1ncn2c1CN(C)C(=O)c1cc(Cl)ccc1-2`, in assay [1], the Ratio was 3.2.
The same measure, in the same setting: the value for `CCOC(=O)c1ncn2c1CN(C)C(=O)c1cc(Cl)ccc1-2` was 8.
With `CC(C)N(Cc1ncn2c1CN(C)C(=O)c1cc(Cl)ccc1-2)C(C)C`, the Ratio in assay [1] amounted to 3.2.
On the same count and under the same terms, the value for `CCCCCc1ncn2c1CN(C)C(=O)c1cc(Cl)ccc1-2` was 5.6.
Consider `COCc1ncn2c1CN(C)C(=O)c1cc(Cl)ccc1-2`, for which the Ratio in assay [1] is over 7.7.
Regarding `COc1ccc2c(c1)C(=O)N(C)Cc1c(C(=O)OC(C)(C)C)ncn1-2`, the Ratio in assay [1] was found to be 23.
The same measure, in the same setting: the value for `CCc1ncn2c1CN(C)C(=O)c1cc(Cl)ccc1-2` was 2.2.
As to `CCOC(=O)c1ncn2c1[C@@H]1CCN1C(=O)c1cc(Br)ccc1-2`, in assay [1], the Ratio came out at 56.
Still for that read-out and setting: the value for `C#Cc1ccc2c(c1)C(=O)N1CC[C@H]1c1c(-c3nc(CC)no3)ncn1-2` was 17.
As for `CCOC(=O)c1ncn2c1CN(C)C(=O)c1cc(N=[N+]=[N-])ccc1-2` [Ro-154513], in assay [2], the Ki came out at 0.3 nM.
Consider `C=Cc1ccc2c(c1)C(=O)N(C)Cc1c(C(=O)OCC)ncn1-2`, for which, in assay [1], the Ratio amounted to 20.8.
Take `CCOCc1ncn2c1CN(C)C(=O)c1cc(Cl)ccc1-2`: in assay [1], the Ratio is over 3.6.
Still for that read-out and setting: the value for `CN1Cc2c(C(=O)OC(C)(C)C)ncn2-c2ccc(C#C[Si](C)(C)C)cc2C1=O` was 75.5.
`CCOC(=O)c1ncn2c1[C@@H]1CCN1C(=O)c1cc(C#C[Si](C)(C)C)ccc1-2`: the Ratio in assay [1] turned out to be 32.
For `CN1Cc2c(C(=O)OC(C)(C)C)ncn2-c2ccc(O)cc2C1=O`, the Ratio in assay [1] came to 10.7.
For `CCc1ccc2c(c1)C(=O)N(C)Cc1c(C(=O)OC(C)(C)C)ncn1-2`, the Ratio in assay [1] came out at 8.6.
Still for that read-out and setting: the value for `C#Cc1ccc2c(c1)C(=O)N1CCC[C@H]1c1c(-c3nc(CC)no3)ncn1-2` was 36.
`COCc1c(C(=O)OC(C)C)ncc2[nH]c3ccc(OCc4ccccc4)cc3c12` [ABECARNIL]: in assay [3], the Ki was over 1000 nM.
As for `CN1Cc2c(C(=O)OC(C)(C)C)ncn2-c2ccc(N3CCCC3)cc2C1=O`, the Ratio in assay [1] was 0.63.
For `CCCOc1ccc2[nH]c3cnc(OCCC)c(COC)c3c2c1`, the inhibitory constant (Ki) in assay [3] is over 1000 nM.
Turning to `C#Cc1ccc2c(c1)C(=O)N1CC[C@H]1c1c(-c3nc(C(C)C)no3)ncn1-2`, the Ratio in assay [1] is 18.
`CCOc1cc2c(cn1)[nH]c1ccccc12`: the values for the inhibitory constant (Ki) in assay [4] and in assay [2] were 28.2 nM and 826 nM, respectively.
As to `CCOC(=O)c1ncn2c1[C@@H]1CCCN1C(=O)c1cc(C#C[Si](C)(C)C)ccc1-2`, the Ratio in assay [1] was 50.
As to `CCCCC(=O)c1ncn2c1CN(C)C(=O)c1cc(Cl)ccc1-2`, in assay [1], the Ratio is 9.6.
Still for that read-out and setting: the value for `C#Cc1ccc2c(c1)C(=O)N(C)Cc1c(C(=O)OCC)ncn1-2` was 58.
Still for that read-out and setting: the value for `CN1Cc2c(CCl)ncn2-c2ccc(Cl)cc2C1=O` was over 10.5; that for `CCOC(=O)c1ncn2c1CN(C)C(=O)c1cc(CC)ccc1-2` was 13.6; that for `CN1Cc2c(C(=O)OC(C)(C)C)ncn2-c2ccc([N+](=O)[O-])cc2C1=O` was 3.7.
On the same count and under the same terms, the value for `CN1Cc2c(C(=O)OC(C)(C)C)ncn2-c2ccc(Cl)cc2C1=O` was 26.6.
On to `CN1C(=O)CN=C(c2ccccc2)c2cc(Cl)ccc21` [DIAZEPAM], for which the Ki in assay [3] was over 3000 nM.
